Assay results reported in ChEMBL document CHEMBL1152494, “Synthesis of some new 1,3,4-thiadiazol-2-ylmethyl-1,2,4-triazole derivatives and investigation of their antimicrobial activities” (2009).
Activity calls are given as the source filed them. The calls are words filed in the database; no cut-off is given here.

Key:
Format in all cases: functional
Escherichia coli [1] = assay: Antimicrobial activity against Escherichia […] at 10 ug after 18 hrs by agar-well diffusion assay; details: read-out: IZ
Summary of the method: (§1)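 Bacteria were suspended in Mueller Hinton broth at about 10⁶ cfu/mL and flood-inoculated onto Mueller Hinton agar, then dried. Samples in DMSO went into 5-mm cork-bored wells. Plates were incubated 18 h at 35 °C and the zone of inhibition was read. Ampicillin was the standard, with a DMSO solvent control.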

[2] = tested on: Yersinia pseudotuberculosis; assay: Antimicrobial activity against Yersinia pseudotuberculosis ATCC 911 at 10 ug after 18 hrs by agar-well diffusion assay; details: ATCC 911, 18 h, read-out: IZ; summary of the method: as §1
Pseudomonas aeruginosa [3] = assay: Antimicrobial activity against Pseudomonas aeruginosa ATCC 27853 at 10 ug after 18 hrs by agar-well diffusion assay; details: ATCC 27853, 18 h, read-out: IZ
Summary of the method: (§2)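 Organisms suspended in Mueller Hinton broth, diluted to about 10⁶ cfu/mL, and flood-inoculated onto Mueller Hinton agar, then dried. Samples dissolved in DMSO were added to 5 mm wells cut in the agar. Plates were incubated 18 h at 35 °C, and inhibition zones were measured. Ampicillin was the standard drug, with a DMSO solvent control.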

Enterococcus faecalis [4] = assay: Antimicrobial activity against Enterococcus faecalis ATCC 29212 at 10 ug after 18 hrs by agar-well diffusion assay; details: ATCC 29212, 18 h, read-out: IZ; summary of the method: as §2
Staphylococcus aureus [5] = assay: Antimicrobial activity against Staphylococcus aureus ATCC […] at 10 ug after 18 hrs by agar-well diffusion assay; details: ATCC 25923, 18 h, read-out: IZ; summary of the method: as §2
Bacillus cereus [6] = assay: Antimicrobial activity against Bacillus cereus 702 Roma at 10 ug after 18 hrs by agar-well diffusion assay; details: read-out: IZ; summary of the method: as §2
Candida tropicalis [7] = assay: Antimicrobial activity against Candida tropicalis ATCC 13803 at 5 ug after 18 hrs by agar-well diffusion assay
Summary of the method: (§3)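 Yeasts were suspended in Mueller Hinton broth at about 10⁶ cfu/mL and flood-inoculated onto Sabouraud dextrose agar, then dried. Samples in DMSO went into 5-mm wells. Plates were incubated 18 h at 35 °C and inhibition zones were measured. Fluconazole was the standard, with a DMSO solvent control.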

Candida albicans [8] = assay: Antimicrobial activity against Candida albicans ATCC 60193 at 5 ug after 18 hrs by agar-well diffusion assay; summary of the method: as §3
[9] = tested on: Yersinia pseudotuberculosis; assay: Antimicrobial activity against Yersinia pseudotuberculosis ATCC 911 after 18 hrs by agar-well diffusion assay; summary of the method: as §1
Escherichia coli [10] = assay: Antimicrobial activity against Escherichia […] after 18 hrs by agar-well diffusion assay; summary of the method: as §2
Pseudomonas aeruginosa [11] = assay: Antimicrobial activity against Pseudomonas aeruginosa ATCC 27853 after 18 hrs by agar-well diffusion assay; summary of the method: as §2
Enterococcus faecalis [12] = assay: Antimicrobial activity against Enterococcus faecalis ATCC 29212 after 18 hrs by agar-well diffusion assay; summary of the method: as §2
Staphylococcus aureus [13] = assay: Antimicrobial activity against Staphylococcus aureus ATCC […] after 18 hrs by agar-well diffusion assay; summary of the method: as §2
Bacillus cereus [14] = assay: Antimicrobial activity against Bacillus cereus 702 Roma after 18 hrs by agar-well diffusion assay; summary of the method: as §2
Candida tropicalis [15] = assay: Antimicrobial activity against Candida tropicalis ATCC 13803 after 18 hrs by agar-well diffusion assay
Summary of the method: (§4)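 Yeast suspended in Mueller Hinton broth at about 10⁶ cfu/mL and flood-inoculated onto Sabouraud dextrose agar, then dried. Samples dissolved in DMSO were placed in 5 mm wells bored in the agar. After 18 h at 35 °C, the zone of inhibition was measured. Fluconazole was the standard drug, with a DMSO solvent control.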

Candida albicans [16] = assay: Antimicrobial activity against Candida albicans ATCC 60193 after 18 hrs by agar-well diffusion assay; summary of the method: as §4

Row | SMILES | zone of inhibition at 10 µg/disc (Escherichia coli [1]) | zone of inhibition at 10 µg/disc [2] | zone of inhibition at 10 µg/disc (Pseudomonas aeruginosa [3]) | zone of inhibition at 10 µg/disc (Enterococcus faecalis [4]) | zone of inhibition at 10 µg/disc (Staphylococcus aureus [5]) | zone of inhibition at 10 µg/disc (Bacillus cereus [6]) | inhibition zone (IZ) (Candida tropicalis [7]) | inhibition zone (IZ) (Candida albicans [8]) | inhibition zone (IZ) [9] | inhibition zone (IZ) (Escherichia coli [10]) | inhibition zone (IZ) (Pseudomonas aeruginosa [11]) | inhibition zone (IZ) (Enterococcus faecalis [12]) | inhibition zone (IZ) (Staphylococcus aureus [13]; ATCC 25923) | inhibition zone (IZ) (Bacillus cereus [14]) | inhibition zone (IZ) (Candida tropicalis [15]) | inhibition zone (IZ) (Candida albicans [16]) | inhibition zone (IZ) (Staphylococcus aureus [13]) | zone of inhibition at 5 µg/disc (Candida tropicalis [7]; ATCC 13803, 18 h, read-out: IZ) | zone of inhibition at 5 µg/disc (Candida albicans [8]; ATCC 60193, 18 h, read-out: IZ)
1 | CC1(C)S[C@@H]2[C@H](NC(=O)[C@H](N)c3ccccc3)C(=O)N2[C@H]1C(=O)O [AMPICILLIN] | 10 mm | 18 mm | 18 mm | 10 mm | 35 mm | 15 mm | inactive | inactive |  |  |  |  |  |  |  |  |  |  | 
2 | Cc1ccc(-c2nn(Cc3nnc(Nc4ccccc4)s3)c(=O)n2N)cc1 |  |  |  |  |  |  |  |  | inactive | inactive | inactive | inactive | inactive | inactive | inactive | inactive |  |  | 
3 | Cc1ccc(-c2nn(Cc3nnc(S)n3-c3ccccc3)c(=O)n2N)cc1 |  |  |  |  |  |  |  |  | 22 mm | 25 mm | 30 mm | 20 mm |  | 20 mm | inactive | inactive | 24 mm |  | 
4 | Cc1ccc(-c2nn(Cc3nnc(S)n3-c3ccc(F)cc3)c(=O)n2N)cc1 |  |  |  |  |  |  |  |  | 26 mm | 30 mm | 35 mm | 30 mm |  | 25 mm | inactive | inactive | 26 mm |  | 
5 | OC(Cn1cncn1)(Cn1cncn1)c1ccc(F)cc1F [FLUCONAZOLE] |  |  |  |  |  |  |  |  |  |  |  |  |  |  |  |  |  | 25 mm | 25 mm
6 | CSc1nnc(Cn2nc(-c3ccc(C)cc3)n(N)c2=O)n1-c1ccccc1 |  |  |  |  |  |  |  |  | inactive | inactive | inactive | inactive | inactive | inactive | inactive | inactive |  |  | 
